The values that follow come from ChEMBL document CHEMBL3734662, “Modification of a dihydropyrrolopyrimidine phosphoinositide 3-kinase (PI3K) inhibitor to improve oral bioavailability” (Bioorg Med Chem, 2015).

≈ marks a conversion by molar mass, not a printed value.

The nature of the first data set: Initial plasma concentration in cynomolgus monkey at 2.5 mg/kg, iv by LC-MS/MS analysis. The data set is classed as ADME, organism-based, Macaca fascicularis.
Settings: not given
The method in brief:
(§1)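 Male cynomolgus monkeys (n = 2–3 per group; some groups n = 1) were dosed with solutions at 2.5 or 5 mg/kg iv or […]. Heparinized blood was sampled at 0.08–24 h after iv dosing and at 0.5–24 h after po dosing. Plasma was kept at −80 °C and quantified by LC–MS/MS. Non-compartmental analysis gave the PK parameters.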
`Nc1ncc(-c2nc(N3CCOCC3)nc3c2CCN3c2ccc(C(=O)N3CCOCC3)cc2F)cn1`: the C0 turned out to be 2660 ng/mL.

A short description of the next data set: Intrinsic clearance in human liver microsomes at 1 uM after 30 mins by LC-MS/MS analysis. The data set is classed as ADME. To be noted: read-out: CLH. The method in brief: (§2)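 Compound was incubated with human or mouse liver microsomes (0.5 mg protein/mL) in 50 mM phosphate buffer, pH 7.4, with 1 mM NADPH at 37 °C for 30 min. The reaction was quenched with three volumes of acetonitrile and centrifuged. Remaining compound in the supernatant was measured by LC–MS/MS.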
Consider `Nc1ncc(-c2nc(N3CCOCC3)nc3c2CCN3c2cccnc2)cn1`, for which the microsomal CLint at 1 µM came out at 9.7 µL/min/mg.
For the compound `Nc1ncc(-c2nc(N3CCOCC3)nc3c2CCN3c2ccc(C(=O)N3CCOCC3)cc2F)cn1`, the microsomal CLint at 1 µM was 2.87 µL/min/mg.

The next data set in a line: Initial plasma concentration in BALB/c nu mouse at 10 mg/kg, iv by LC-MS/MS analysis. The data set is classed as ADME, organism-based.
Settings: not given
The method in brief: (§3)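 Female BALB/c-nu mice (n = 2–3 per group) received test compounds as solutions at 10 mg/kg iv or 50 or 100 mg/kg po. Heparinized blood was drawn at 0.08, 0.25, 1, 2, 4, 7 and 24 h after iv dosing, and at 0.5, 1, 2, 4, 7 and 24 h after po dosing. Plasma was stored at −80 °C and assayed by LC–MS/MS. Parameters came from non-compartmental analysis.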
Take `Nc1ncc(-c2nc(N3CCOCC3)nc3c2CCN3c2cccnc2)cn1`: the C0 was determined as 10400 ng/mL.
Compound `Nc1ncc(-c2nc(N3CCOCC3)nc3c2CCN3c2ccc(C(=O)N3CCOCC3)cc2F)cn1` gave a C0 of 9180 ng/mL.

A further data set in a line: Oral bioavailability in BALB/c nu mouse at 50 mg/kg by LC-MS/MS analysis. Format: ADME, organism-based. To be noted: in vivo. The method in brief: as §3
As for `Nc1ncc(-c2nc(N3CCOCC3)nc3c2CCN3c2ccc(C(=O)N3CCOCC3)cc2F)cn1`, the bioavailability came out at 86%.

The next data set is described as follows: AUC (infinity) in BALB/c nu mouse at 10 mg/kg, iv by LC-MS/MS analysis. The data set is classed as ADME, organism-based. Also noted: dose 10 mg/kg, time infinity, route intravenous. The settings on record: in vivo. The method, boiled down:
as §3
Take `Nc1ncc(-c2nc(N3CCOCC3)nc3c2CCN3c2cccnc2)cn1`: the AUC(0-inf) was 4690 ng·h/mL.
Take `Nc1ncc(-c2nc(N3CCOCC3)nc3c2CCN3c2ccc(C(=O)N3CCOCC3)cc2F)cn1`: the AUC(0-inf) was found to be 15000 ng·h/mL.

The next data set in a line: Clearance in cynomolgus monkey at 2.5 mg/kg, iv by LC-MS/MS analysis. The data set is classed as ADME, organism-based, Macaca fascicularis. The settings on record: in vivo. The method, boiled down: as §1
With `Nc1ncc(-c2nc(N3CCOCC3)nc3c2CCN3c2ccc(C(=O)N3CCOCC3)cc2F)cn1`, the clearance was 7.54 mL/min/kg.

Another data set can be described thus: Half life in BALB/c nu mouse at 10 mg/kg, iv by LC-MS/MS analysis. The data set is classed as ADME, organism-based. To be noted: in vivo. The method, boiled down:
as §3
In turn, `Nc1ncc(-c2nc(N3CCOCC3)nc3c2CCN3c2ccc(C(=O)N3CCOCC3)cc2F)cn1` showed a half-life of 1.27 h.

A further data set can be described thus: Half life in cynomolgus monkey at 5 mg/kg, iv by LC-MS/MS analysis. Format: ADME, organism-based, Macaca fascicularis. To be noted: in vivo. The method in brief:
as §1
On to `Nc1ncc(-c2nc(N3CCOCC3)nc3c2CCN3c2cccnc2)cn1`, for which the half-life was 1.36 h.

A short description of a further data set: Clearance in BALB/c nu mouse at 10 mg/kg, iv by LC-MS/MS analysis. Format: ADME, organism-based. To be noted: in vivo. The method in brief: as §3
`Nc1ncc(-c2nc(N3CCOCC3)nc3c2CCN3c2ccc(C(=O)N3CCOCC3)cc2F)cn1` displayed a clearance of 11.1 mL/min/kg.

A short description of the next data set: Oral bioavailability in cynomolgus monkey at 10 mg/kg by LC-MS/MS analysis. Format: ADME, organism-based, Macaca fascicularis. The settings on record: in vivo. The method, boiled down:
as §1
Consider `Nc1ncc(-c2nc(N3CCOCC3)nc3c2CCN3c2cccnc2)cn1`, for which the bioavailability is 5.6%.
Still for that read-out and setting: with `Nc1ncc(-c2nc(N3CCOCC3)nc3c2CCN3c2ccc(C(=O)N3CCOCC3)cc2F)cn1` the figure was 47%.

Another data set in a line: AUC (0 to t) in cynomolgus monkey at 10 mg/kg, po by LC-MS/MS analysis. To be noted: in vivo. The data set is classed as ADME, organism-based, Macaca fascicularis. The method, boiled down:
as §1
`Nc1ncc(-c2nc(N3CCOCC3)nc3c2CCN3c2cccnc2)cn1`: the AUC(0-t) was 417 ng·h/mL.
On to `Nc1ncc(-c2nc(N3CCOCC3)nc3c2CCN3c2ccc(C(=O)N3CCOCC3)cc2F)cn1`, for which the area under the curve AUC(0-t) came to 10400 ng·h/mL.

A further data set in a line: Solubility in fasted state simulated intestinal fluid. Format: ADME.
Settings: not given
The method, boiled down:
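A 4 mM or 1 mM DMSO sample aliquot was freeze-dried to remove DMSO, then taken up in FaSSIF, pH 6.5 (sodium taurocholate, lecithin, KH₂PO₄, KCl, NaOH). The mixture was sonicated 10 min, shaken 2 h, centrifuged 10 min and filtered. Filtrate concentration was determined by HPLC-UV against a calibration curve.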
Compound `Nc1ncc(-c2nc(N3CCOCC3)nc3c2CCN3c2cccnc2)cn1` returned a solubility of less than 12 µg/mL.
In turn, `Nc1ncc(-c2nc(N3CCOCC3)nc3c2CCN3c2ccc(C(=O)N3CCOCC3)cc2F)cn1` showed a solubility of 37 µg/mL (≈ 73 µM).

The next data set can be described thus: AUC (infinity) in cynomolgus monkey at 5 mg/kg, iv by LC-MS/MS analysis. To be noted: in vivo. The data set is classed as ADME, organism-based, Macaca fascicularis. Set-up: dose 5 mg/kg, route intravenous, time infinity. The method in brief:
as §1
In turn, `Nc1ncc(-c2nc(N3CCOCC3)nc3c2CCN3c2cccnc2)cn1` had an area under the curve AUC(0-inf) of 3700 ng·h/mL.

The next data set is described as follows: Clearance in cynomolgus monkey at 5 mg/kg, iv by LC-MS/MS analysis. The settings on record: in vivo. Format: ADME, organism-based, Macaca fascicularis. The method in brief:
as §1
On to `Nc1ncc(-c2nc(N3CCOCC3)nc3c2CCN3c2cccnc2)cn1`, for which the clearance came to 24.4 mL/min/kg.

Another data set can be described thus: Permeability of the compound by PAMPA method. Format: ADME. The settings on record: read-out: permeability. The method in brief: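 PAMPA: a 10 mM DMSO stock was diluted into donor buffer, checked for precipitation and filtered. The filter plate was coated with phospholipid, and the acceptor buffer was 0.05 M MOPSO, pH 6.5. Donor and acceptor concentrations were measured after incubation, and Pe (10⁻⁶ cm/s) was calculated from donor volume, film area, initial donor concentration and acceptor accumulation over time.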
Consider `Nc1ncc(-c2nc(N3CCOCC3)nc3c2CCN3c2cccnc2)cn1`, for which the Papp was found to be 1.9 ×10⁻⁶ cm/s.
For `Nc1ncc(-c2nc(N3CCOCC3)nc3c2CCN3c2ccc(C(=O)N3CCOCC3)cc2F)cn1`, the Papp came out at 3.16 ×10⁻⁶ cm/s.

The nature of the next data set: AUC (0 to t) in BALB/c nu mouse at 50 mg/kg, po by LC-MS/MS analysis. The data set is classed as ADME, organism-based. To be noted: in vivo. The method in brief:
as §3
Consider `Nc1ncc(-c2nc(N3CCOCC3)nc3c2CCN3c2cccnc2)cn1`, for which the area under the curve AUC(0-t) came to 7640 ng·h/mL.
Same read-out and setting: next, `Nc1ncc(-c2nc(N3CCOCC3)nc3c2CCN3c2ccc(C(=O)N3CCOCC3)cc2F)cn1`: 64500 ng·h/mL.

Another data set is described as follows: Cmax in cynomolgus monkey at 10 mg/kg, po by LC-MS/MS analysis. The data set is classed as ADME, organism-based, Macaca fascicularis. Set-up: dose 10 mg/kg, route oral. To be noted: in vivo. The method, boiled down:
as §1
Compound `Nc1ncc(-c2nc(N3CCOCC3)nc3c2CCN3c2cccnc2)cn1` gave a Cmax of 41.6 ng/mL.
`Nc1ncc(-c2nc(N3CCOCC3)nc3c2CCN3c2ccc(C(=O)N3CCOCC3)cc2F)cn1` returned a Cmax of 1060 ng/mL.

The nature of a further data set: Cmax in BALB/c nu mouse at 50 mg/kg, po by LC-MS/MS analysis. To be noted: in vivo. Also noted: dose 50 mg/kg, route oral. The data set is classed as ADME, organism-based. The method in brief:
as §3
In the case of `Nc1ncc(-c2nc(N3CCOCC3)nc3c2CCN3c2cccnc2)cn1`, the peak level (Cmax) was 4250 ng/mL.
Consider `Nc1ncc(-c2nc(N3CCOCC3)nc3c2CCN3c2ccc(C(=O)N3CCOCC3)cc2F)cn1`, for which the peak concentration (Cmax) was found to be 10000 ng/mL.

A further data set can be described thus: Half life in cynomolgus monkey at 2.5 mg/kg, iv by LC-MS/MS analysis. The data set is classed as ADME, organism-based, Macaca fascicularis. The settings on record: in vivo. The method in brief:
as §1
As for `Nc1ncc(-c2nc(N3CCOCC3)nc3c2CCN3c2ccc(C(=O)N3CCOCC3)cc2F)cn1`, the half-life was 4.5 h.

A further data set in a line: Intrinsic clearance in mouse liver microsomes at 1 uM after 30 mins by LC-MS/MS analysis. To be noted: read-out: CLH. The data set is classed as ADME. The method in brief:
as §2
Consider `Nc1ncc(-c2nc(N3CCOCC3)nc3c2CCN3c2cccnc2)cn1`, for which the microsomal CLint at 1 µM amounted to 11.5 µL/min/mg.
With `Nc1ncc(-c2nc(N3CCOCC3)nc3c2CCN3c2ccc(C(=O)N3CCOCC3)cc2F)cn1`, the microsomal CLint at 1 µM came to 0.14 µL/min/mg.

The nature of another data set: AUC (infinity) in cynomolgus monkey at 2.5 mg/kg, iv by LC-MS/MS analysis. The data set is classed as ADME, organism-based, Macaca fascicularis. Also noted: dose 2.5 mg/kg, time infinity, route intravenous. To be noted: in vivo. The method in brief: as §1
In the case of `Nc1ncc(-c2nc(N3CCOCC3)nc3c2CCN3c2ccc(C(=O)N3CCOCC3)cc2F)cn1`, the AUC(0-inf) came to 5570 ng·h/mL.

A further data set is described as follows: AUC (0 to t) in BALB/c nu mouse at 100 mg/kg, po by LC-MS/MS analysis. The data set is classed as ADME, organism-based. To be noted: in vivo. The method, boiled down:
as §3
In turn, `Nc1ncc(-c2nc(N3CCOCC3)nc3c2CCN3c2cccnc2)cn1` returned an AUC(0-t) of 19400 ng·h/mL.

Another data set is described as follows: Initial plasma concentration in cynomolgus monkey at 5 mg/kg, iv by LC-MS/MS analysis. The data set is classed as ADME, organism-based, Macaca fascicularis.
Settings: not given
The method, boiled down:
as §1
`Nc1ncc(-c2nc(N3CCOCC3)nc3c2CCN3c2cccnc2)cn1`: the C0 is 3120 ng/mL.
